In ChEMBL document CHEMBL3124882, “Semi-synthesis of acylated triterpenes from olive-oil industry wastes for the development of anticancer and anti-HIV agents” (Eur J Med Chem, 2014):

What was measured:
Protease = Protease (Human immunodeficiency virus 1, UniProt Q9YQ12); test: Inhibition of HIV1 recombinant protease expressed in Escherichia coli using Abz-Ala-Arg-Val-Nle-Tyr(NO2)-Glu-Ala-Nle-NH2 as substrate by FRET assay
B16-F10 [1] = test: Induction of apoptosis in mouse B16F10 cells assessed as necrotic cells at 2 X IC50 after 72 hrs by annexin V-FITC/propidium iodide staining-based FACS analysis (reference value: 4.0 +/- 0.6%); type: functional
B16-F10 [2] = test: Induction of apoptosis in mouse B16F10 cells assessed as necrotic cells at IC50 after 72 hrs by annexin V-FITC/propidium iodide staining-based FACS analysis (reference value: 4.0 +/- 0.6%); type: functional
B16-F10 [3] = test: Induction of apoptosis in mouse B16F10 cells assessed as total apoptotic cells at 2 X IC50 after 72 hrs by annexin V-FITC/propidium iodide staining-based FACS analysis (reference value: 13.7 +/- 2.7%); type: functional
B16-F10 [4] = test: Induction of apoptosis in mouse B16F10 cells assessed as total apoptotic cells at IC50 after 72 hrs by annexin V-FITC/propidium iodide staining-based FACS analysis (reference value: 13.7 +/- 2.7%); type: functional
B16-F10 [5] = test: Induction of apoptosis in mouse B16F10 cells assessed as late apoptotic cells at 2 X IC50 after 72 hrs by annexin V-FITC/propidium iodide staining-based FACS analysis (reference value: 9.8 +/- 2.2%); type: functional
B16-F10 [6] = test: Induction of apoptosis in mouse B16F10 cells assessed as late apoptotic cells at IC50 after 72 hrs by annexin V-FITC/propidium iodide staining-based FACS analysis (reference value: 9.8 +/- 2.2%); type: functional
B16-F10 [7] = test: Induction of apoptosis in mouse B16F10 cells assessed as early apoptotic cells at 2 X IC50 after 72 hrs by annexin V-FITC/propidium iodide staining-based FACS analysis (reference value: 3.9 +/- 0.4%); type: functional
B16-F10 [8] = test: Induction of apoptosis in mouse B16F10 cells assessed as early apoptotic cells at IC50 after 72 hrs by annexin V-FITC/propidium iodide staining-based FACS analysis (reference value: 3.9 +/- 0.4%); type: functional
B16-F10 [9] = test: Induction of apoptosis in mouse B16F10 cells assessed as normal cells at IC50 after 72 hrs by annexin V-FITC/propidium iodide staining-based FACS analysis (reference value: 77.9 +/- 1.5%); type: functional
B16-F10 [10] = test: Cytotoxicity against mouse B16F10 cells after 72 hrs by MTT assay; type: functional, cell-based; conditions: B16-F10, 72 h
In short: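 B16F10 cells (DMEM, 2 mM glutamine, 10% heat-inactivated FCS, penicillin/streptomycin; subconfluent) seeded at 11·10^3 per well and exposed to 0–80 µg/mL for 72 h. Compounds were diluted from a 10 mg/mL stock in 50% DMSO/PBS. MTT 0.5 mg/mL for 2 h, formazan dissolved in DMSO, absorbance at 550 nm. Viability is relative to untreated controls; IC50 from four assays of six replicates, mean ± S.E.M.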

B16-F10 [11] = test: Induction of apoptosis in mouse B16F10 cells assessed as normal cells at 2 X IC50 after 72 hrs by annexin V-FITC/propidium iodide staining-based FACS analysis (reference value: 77.9 +/- 1.5%); type: functional

Sequence of Protease (Q9YQ12 whole entry): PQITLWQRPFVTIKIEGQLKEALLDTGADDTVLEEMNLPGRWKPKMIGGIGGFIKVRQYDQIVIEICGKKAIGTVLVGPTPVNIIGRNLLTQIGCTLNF

CC1(C)CC[C@]2(C(=O)O)CC[C@]3(C)C(=CC[C@@H]4[C@@]5(C)C[C@@H](OC(=O)CCCC(=O)O)[C@H](OC(=O)CCCC(=O)O)C(C)(C)[C@@H]5CC[C@]43C)[C@@H]2C1
IC50 (Protease): 1.4 µM

CC1(C)CC[C@]2(C(=O)OCc3ccccc3)CC[C@]3(C)C(=CC[C@@H]4[C@@]5(C)C[C@@H](OC(=O)CCC(=O)O)[C@H](O)C(C)(C)[C@@H]5CC[C@]43C)[C@@H]2C1
IC50 (Protease): 15.6 µM

CC1(C)CC[C@]2(C(=O)O)CC[C@]3(C)C(=CC[C@@H]4[C@@]5(C)C[C@@H](OC(=O)CCC(=O)O)[C@H](OC(=O)CCC(=O)O)C(C)(C)[C@@H]5CC[C@]43C)[C@@H]2C1
IC50 (Protease): 1.9 µM

CC(C)(CC(=O)O)CC(=O)O[C@@H]1C[C@]2(C)[C@H]3CC=C4[C@@H]5CC(C)(C)CC[C@]5(C(=O)O)CC[C@@]4(C)[C@]3(C)CC[C@H]2C(C)(C)[C@H]1OC(=O)CC(C)(C)CC(=O)O
IC50 (Protease): 27.5 µM

CC(C)(CC(=O)O)CC(=O)O[C@H]1CC[C@]2(C)[C@H]3CC=C4[C@@H]5CC(C)(C)CC[C@]5(C(=O)O)CC[C@@]4(C)[C@]3(C)CC[C@H]2C1(C)C
IC50 (Protease): 0.7 µM

CC1(C)CC[C@]2(C(=O)O)CC[C@]3(C)C(=CC[C@@H]4[C@@]5(C)CC[C@H](O)C(C)(C)[C@@H]5CC[C@]43C)[C@@H]2C1 [OLEANOLIC_ACID]
Activity (B16-F10 [1]): 8.7%
Activity (B16-F10 [2]): 10.1%
Activity (B16-F10 [3]): 41.5%
Activity (B16-F10 [4]): 44.6%
Activity (B16-F10 [5]): 12.4%
Activity (B16-F10 [6]): 28.2%
Activity (B16-F10 [7]): 29.1%
Activity (B16-F10 [8]): 16.4%
Activity (B16-F10 [9]): 44.9%
IC50 (B16-F10 [10]): 106 µM
Activity (B16-F10 [11]): 49.8%
IC50 (Protease): 57.7 µM

CC1(C)CC[C@]2(C(=O)O)CC[C@]3(C)C(=CC[C@@H]4[C@@]5(C)CC[C@H](OC(=O)c6ccccc6C(=O)O)C(C)(C)[C@@H]5CC[C@]43C)[C@@H]2C1
IC50 (Protease): 0.31 µM

CC1(C)CC[C@]2(C(=O)O)CC[C@]3(C)C(=CC[C@@H]4[C@@]5(C)C[C@@H](OC(=O)CCC(=O)O)[C@H](O)C(C)(C)[C@@H]5CC[C@]43C)[C@@H]2C1
IC50 (Protease): 3.5 µM

CC1(C)CC[C@]2(C(=O)O)CC[C@]3(C)C(=CC[C@@H]4[C@@]5(C)C[C@@H](OC(=O)CCCC(=O)O)[C@H](O)C(C)(C)[C@@H]5CC[C@]43C)[C@@H]2C1
IC50 (Protease): 3.2 µM

CCCCCCCCCCCC(=O)O[C@@H]1C[C@]2(C)[C@H]3CC=C4[C@@H]5CC(C)(C)CC[C@]5(C(=O)OCc5ccccc5)CC[C@@]4(C)[C@]3(C)CC[C@H]2C(C)(C)[C@H]1OC(=O)CCCCCCCCCCC
IC50 (Protease): 73 µM

CCCC(=O)O[C@@H]1C[C@]2(C)[C@H]3CC=C4[C@@H]5CC(C)(C)CC[C@]5(C(=O)OCc5ccccc5)CC[C@@]4(C)[C@]3(C)CC[C@H]2C(C)(C)[C@H]1O
IC50 (Protease): 226 µM

CCCC(=O)O[C@@H]1C[C@]2(C)[C@H]3CC=C4[C@@H]5CC(C)(C)CC[C@]5(C(=O)O)CC[C@@]4(C)[C@]3(C)CC[C@H]2C(C)(C)[C@H]1OC(=O)CCC
IC50 (Protease): 31.2 µM

CC1(C)CC[C@]2(C(=O)O)CC[C@]3(C)C(=CC[C@@H]4[C@@]5(C)CC[C@H](OC(=O)CCCC(=O)O)C(C)(C)[C@@H]5CC[C@]43C)[C@@H]2C1
IC50 (Protease): 0.56 µM
